For 14 molecules, MIC and inhibition results are on record in ChEMBL document CHEMBL2384957, “Synthesis and antimicrobical evaluation of a novel class of 1,3,4-thiadiazole: derivatives bearing 1,2,4-triazolo[1,5-a]pyrimidine moiety” (2013).

Holding throughout (type): functional
The subject of one test is Staphylococcus aureus. The test can be described thus: Antibacterial activity against Staphylococcus aureus ATCC 6538 assessed as growth inhibition after 24 hrs by two-fold serial dilution method. The note with it: ATCC 6538, 24 h. The essentials: (§1)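 MICs were determined by two-fold serial dilution in nutrient broth, following CLSI. The inoculum came from 24 h bacterial cultures on nutrient agar at 37 ± 1 °C and was adjusted in sterile saline to 1×10⁴–10⁵ CFU/mL. Tubes were incubated at 37 ± 1 °C. MIC was read visually after 24 h, with kanamycin as the reference standard.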

A further test concerns Pseudomonas fluorescens. The test can be described thus: Antibacterial activity against Pseudomonas fluorescens ATCC 13525 assessed as growth inhibition after 24 hrs by two-fold serial dilution method. Particulars: ATCC 13525, 24 h. The essentials: as §1
For another test, the system named is Cercospora beticola. The test can be described thus: Antifungal activity against Cercospora beticola assessed as inhibition of mycelia elongation rate at 50 ppm after 48 hrs relative to control. The gist of the method:
(§2)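 This was a mycelial growth assay on potato glucose agar. Samples were dissolved in DMF at 500 mg/L (stock), and 1 part solution was mixed with 9 parts thawed medium at 50 °C before plating. Solidified plates were inoculated with a 4 mm mycelium disk, inverted and incubated at 28 °C for 48 h. Medium without sample served as blank. Mycelial elongation radius was measured, in triplicate.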

The test system of a further test is Rhizoctonia solani. Nature of the test: Antifungal activity against Rhizoctonia solani assessed as inhibition of mycelia elongation rate at 50 ppm after 48 hrs relative to control. The gist of the method: as §2
For a further test, the system named is Escherichia coli. The test can be described thus: Antibacterial activity against Escherichia coli ATCC 35218 assessed as growth inhibition after 24 hrs by two-fold serial dilution method. The note with it: ATCC 35218, 24 h. The essentials: as §1
In the next test the test system is Fusarium oxysporum. The test can be described thus: Antifungal activity against Fusarium oxysporum assessed as inhibition of mycelia elongation rate at 50 ppm after 48 hrs relative to control. The essentials: as §2
For a further test, the system named is Bacillus spizizenii. Nature of the test: Antibacterial activity against Bacillus subtilis ATCC 6633 assessed as growth inhibition after 24 hrs by two-fold serial dilution method. The note with it: ATCC 6633, 24 h. The gist of the method:
as §1

The nature of test [1]: Antifungal activity against Gibberella saubinettii assessed as inhibition of mycelia elongation rate at 50 ppm after 48 hrs relative to control. Particulars: Fusarium graminearum. The gist of the method: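 Poisoned-agar mycelial growth test: sample dissolved in DMF at 500 mg/L, 1 mL mixed into 9 mL thawed potato glucose agar at 50 °C and poured into plates. A 4 mm mycelium disk was placed on each plate, inverted, incubated 28 °C for 48 h. Mycelial elongation radius (mm) measured against a sample-free medium blank; three replicates.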

A short description of test [2]: Antifungal activity against Physalospora pyricola assessed as inhibition of mycelia elongation rate at 50 ppm after 48 hrs relative to control. Particulars: Botryosphaeria berengeriana. The gist of the method:
as §2

Converted amounts (≈) assume the structure as drawn.

In general, MIC refers to the lowest concentration that inhibits growth of the organism. What is called inhibition is the drop in the measured response relative to a control, in per cent.

Turning to `Cc1cccc(CSc2nnc(CSc3nc4nc(C)cc(C)n4n3)s2)c1`, the MIC in the test on Staphylococcus aureus is above 100 µg/mL; with Pseudomonas fluorescens, 50 µg/mL (≈ 121 µM); with Escherichia coli it was 12.5 µg/mL (≈ 30.2 µM); with Bacillus spizizenii it was above 100 µg/mL. Besides, the inhibition at 50 ppm with Cercospora beticola stood at 43%; in the test on Rhizoctonia solani it was 54%; in the test with Fusarium oxysporum, 55%. For the same molecule, the inhibition amounted to 45% in test [1] and 72% in test [2].

Turning to `Cc1cc(C)n2nc(SCc3nnc(SCc4ccc(C)c([N+](=O)[O-])c4)s3)nc2n1`, the MIC in the test on Staphylococcus aureus was above 100 µg/mL; in the test on Pseudomonas fluorescens, 12.5 µg/mL (≈ 27.2 µM); in the test on Escherichia coli, 25 µg/mL (≈ 54.4 µM); in the test on Bacillus spizizenii, 12.5 µg/mL (≈ 27.2 µM). In addition, the inhibition at 50 ppm in the test on Cercospora beticola is 78%; with Rhizoctonia solani, 89%; in the test on Fusarium oxysporum, 40%. The figures for the inhibition in test [1] and in [2] were 41% and 68%, respectively.

For `Cc1cc(C)n2nc(SCc3nnc(SCc4c(F)cccc4F)s3)nc2n1`, the MIC with Staphylococcus aureus is above 100 µg/mL; in the test on Pseudomonas fluorescens, 6.25 µg/mL (≈ 14.3 µM); in the test with Escherichia coli, 12.5 µg/mL (≈ 28.6 µM); with Bacillus spizizenii, 50 µg/mL (≈ 115 µM). Besides, the inhibition at 50 ppm was 60% in the test with Cercospora beticola, 83% in the test on Rhizoctonia solani and 36% in the test on Fusarium oxysporum. Moreover, the inhibition in [1] is 33%; in test [2], 73%.

Turning to `Cc1cc(C)n2nc(SCc3nnc(SCc4ccc(Br)cc4)s3)nc2n1`, the MIC in the test with Staphylococcus aureus was above 100 µg/mL; in the test with Pseudomonas fluorescens it was 100 µg/mL (≈ 209 µM); in the test with Escherichia coli, 12.5 µg/mL (≈ 26.1 µM); with Bacillus spizizenii, above 100 µg/mL. Further, the values for the inhibition at 50 ppm in the test with Cercospora beticola, with Rhizoctonia solani and in the test on Fusarium oxysporum were 43%, 51% and 62%, respectively. For the same molecule, the inhibition in test [1] worked out at 25%; in test [2], 76%.

Take `Cc1cc(C)n2nc(SCc3nnc(SCc4cccc(Br)c4)s3)nc2n1`: the MIC is above 100 µg/mL in the test with Staphylococcus aureus, 50 µg/mL (≈ 104 µM) in the test with Pseudomonas fluorescens, 50 µg/mL (≈ 104 µM) with Escherichia coli and 12.5 µg/mL (≈ 26.1 µM) with Bacillus spizizenii. Further, the inhibition at 50 ppm in the test on Cercospora beticola stood at 77%; in the test with Rhizoctonia solani it was 67%; in the test with Fusarium oxysporum, 56%. Besides, the figures for the inhibition in test [1] and in [2] were 47% and 58%, respectively.

In the case of `COc1cccc(CSc2nnc(CSc3nc4nc(C)cc(C)n4n3)s2)c1`, the MIC was 12.5 µg/mL (≈ 29 µM) with Staphylococcus aureus, above 100 µg/mL with Pseudomonas fluorescens, 25 µg/mL (≈ 58.1 µM) with Escherichia coli and 50 µg/mL (≈ 116 µM) in the test on Bacillus spizizenii. Besides, the inhibition at 50 ppm was determined as 62% in the test on Cercospora beticola, 49% in the test on Rhizoctonia solani and 44% in the test on Fusarium oxysporum. For the same molecule, the inhibition in test [1] stood at 67%; in test [2] it was 69%.

`Cc1ccc(CSc2nnc(CSc3nc4nc(C)cc(C)n4n3)s2)cc1`: the MIC in the test on Staphylococcus aureus was above 100 µg/mL; in the test on Pseudomonas fluorescens it was 50 µg/mL (≈ 121 µM); with Escherichia coli, 12.5 µg/mL (≈ 30.2 µM); with Bacillus spizizenii, above 100 µg/mL. Further, the inhibition at 50 ppm was 38% in the test with Cercospora beticola, 57% in the test on Rhizoctonia solani and 65% in the test with Fusarium oxysporum. The inhibition in test [1] is 32%; in test [2] it was 74%.

On to `Cc1cc(C)n2nc(SCc3nnc(SCc4cc(F)cc(F)c4)s3)nc2n1`, for which the MIC with Staphylococcus aureus was above 100 µg/mL; in the test with Pseudomonas fluorescens, 12.5 µg/mL (≈ 28.6 µM); in the test on Escherichia coli, 25 µg/mL (≈ 57.3 µM); in the test with Bacillus spizizenii, 50 µg/mL (≈ 115 µM). For the same molecule, the inhibition at 50 ppm stood at 61% in the test with Cercospora beticola, 75% with Rhizoctonia solani and 38% in the test on Fusarium oxysporum. Besides, the inhibition in test [1] was determined as 41%; in [2] it was 68%.

For the molecule `Cc1cc(C)n2nc(SCc3nnc(SCc4ccccc4C)s3)nc2n1`, the MIC is above 100 µg/mL in the test on Staphylococcus aureus, 25 µg/mL (≈ 60.3 µM) in the test on Pseudomonas fluorescens, 12.5 µg/mL (≈ 30.2 µM) in the test on Escherichia coli and above 100 µg/mL in the test on Bacillus spizizenii. In addition, the inhibition at 50 ppm was 36% with Cercospora beticola, 55% with Rhizoctonia solani and 50% in the test with Fusarium oxysporum. For the same molecule, the inhibition in [1] was 48%; in test [2] it was 73%.

As for `Cc1cc(C)n2nc(SCc3nnc(SCc4ccccc4Br)s3)nc2n1`, the MIC was above 100 µg/mL with Staphylococcus aureus, 25 µg/mL (≈ 52.1 µM) with Pseudomonas fluorescens, 12.5 µg/mL (≈ 26.1 µM) in the test on Escherichia coli and above 100 µg/mL with Bacillus spizizenii. Also, the inhibition at 50 ppm in the test with Cercospora beticola amounted to 45%; in the test on Rhizoctonia solani it was 63%; in the test on Fusarium oxysporum it was 40%. Moreover, the inhibition was 44% in test [1] and 75% in test [2].

As to `Cc1cc(C)n2nc(SCc3nnc(SCc4ccc(F)cc4)s3)nc2n1`, the MIC was above 100 µg/mL with Staphylococcus aureus, 50 µg/mL (≈ 119 µM) with Pseudomonas fluorescens, 12.5 µg/mL (≈ 29.9 µM) in the test on Escherichia coli and 50 µg/mL (≈ 119 µM) in the test on Bacillus spizizenii. The inhibition at 50 ppm in the test on Cercospora beticola is 60%; in the test on Rhizoctonia solani it was 55%; in the test on Fusarium oxysporum it was 42%. Further, the inhibition amounted to 18% in test [1] and 79% in test [2].

Consider `Cc1cc(C)n2nc(SCc3nnc(SCc4ccccc4F)s3)nc2n1`, for which the MIC with Staphylococcus aureus was above 100 µg/mL; in the test on Pseudomonas fluorescens it was 25 µg/mL (≈ 59.7 µM); with Escherichia coli, 12.5 µg/mL (≈ 29.9 µM); with Bacillus spizizenii, above 100 µg/mL. The inhibition at 50 ppm with Cercospora beticola was found to be 39%; in the test on Rhizoctonia solani, 68%; with Fusarium oxysporum, 55%. Further, the inhibition in test [1] worked out at 45%; in test [2] it was 78%.

As to `C=Cc1ccc(CSc2nnc(CSc3nc4nc(C)cc(C)n4n3)s2)cc1`, the MIC in the test with Staphylococcus aureus amounted to 12.5 µg/mL (≈ 29.3 µM); in the test on Pseudomonas fluorescens it was 100 µg/mL (≈ 234 µM); in the test on Escherichia coli it was 12.5 µg/mL (≈ 29.3 µM); in the test on Bacillus spizizenii, 50 µg/mL (≈ 117 µM). Also, the inhibition at 50 ppm with Cercospora beticola came out at 54%; in the test with Rhizoctonia solani it was 50%; in the test on Fusarium oxysporum it was 42%. Also, the inhibition stood at 78% in test [1] and 72% in [2].

As for `Cc1cc(C)n2nc(SCc3nnc(SCc4ccc(F)cc4F)s3)nc2n1`, the MIC came out at 25 µg/mL (≈ 57.3 µM) with Staphylococcus aureus, 12.5 µg/mL (≈ 28.6 µM) with Pseudomonas fluorescens, 3.13 µg/mL (≈ 7.17 µM) with Escherichia coli and 25 µg/mL (≈ 57.3 µM) in the test on Bacillus spizizenii. The inhibition at 50 ppm stood at 64% with Cercospora beticola, 79% in the test on Rhizoctonia solani and 56% in the test with Fusarium oxysporum. Also, the inhibition in test [1] turned out to be 64%; in [2], 86%.
